High-throughput results deposited in PubChem by several laboratories.
Jurkat NFkB inh: lowers PMA/ionomycin-induced NF-kB signal in Jurkat cells | 330,000 compounds, 0.53% hits | PMA/ionomycin-induced NF-kB luciferase reporter, luminescence | inhibition, % at 4 µM; in the data active = inhibition above about 50%
CHOP UPR activ: activators of apoptotic arm of unfolded protein response (CHOP). CHO-CHOP luciferase reporter, UPR activation, luminescence; percent of tunicamycin response over DMSO baseline. activation, % at 10 µM. 330,000 compounds, 0.34% hits. AID 449763;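 active = at 10 µM dose, activation of 40% or more, normalized to positive control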;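 also: 100% = tunicamycin at 10 µg/mL and 0% = DMSO alone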
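Assay system: CHO-CHOP cells, stable luciferase reporter of PERK-eIF2a-CHOP signalling / Buffer or medium: F12 plus 10% serum / Compound dosing: one dose, 10 µM in 0.5% DMSO / Times: 6 h compound treatment, 37 °C / Technique: luciferase luminescence / Read-out: % reporter activation, DMSO baseline versus tunicamycin full activation / Benchmarks: tunicamycin and DMSO controls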
UPR XBP1 act: adaptive UPR (XBP1) activation; CHO-XBP1 luciferase reporter, IRE1-XBP1 UPR activation, luminescence; percent of tunicamycin response, DMSO as zero; activation, % at 20 µM; 330,000 compounds, 0.33% hits; AID 463104;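 active = versus positive control, 20 µM dose yields 30% or more activation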;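 also: 100% = tunicamycin at 10 µg/mL and 0% = DMSO only wells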
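Material: CHO-XBP1 cells stably carrying IRE1-XBP1-driven luciferase reporter | Medium: F12 with 10% serum | Compound dosing: 20 µM single concentration, DMSO 1% | Incubation: Overnight seeding at 37 °C, 6 h compound treatment at 37 °C | Detection: Steady-Glo luminescence read | Read-out basis: % activation of reporter signal versus tunicamycin and DMSO controls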
697 NFkB inh: inhibitors of the PMA/ionomycin-induced NF-kB reporter in 697 B cells; 697 B-cell NF-kB luciferase reporter, 16 h; inhibition, % at 4 µM; 330,000 compounds, 0.33% hits; in the data active = inhibition above about 35%
CHOP inh: CHOP inhibition in unfolded protein response | 220,000 compounds, 3.8% hits | AID 2732 | inhibition, % at 10 µM | CHO-K1 CHOP-promoter luciferase, tunicamycin-induced, 15-18 h;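 active = compounds that reduced the stress-induced luciferase reporter signal by more than about 70% of percent inhibition, limit read from the data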;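 also: 0% = tunicamycin plus vehicle and 100% = wells without tunicamycin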
Gli-Sufu block: antagonists of Gli-Sufu signaling; inhibition, % at 5 µM; 340,000 compounds, 0.74% hits; Sufu-KO-LIGHT fibroblasts, Gli luciferase reporter luminescence;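 active = inhibition above about 55%, limit read from the data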;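 also: 0% = DMSO-treated cells and 100% = wells with medium but no cells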
Gli antag conf: Gli-SUFU antagonism confirmation, single concentration | inhibition, % at 5 µM | AID 602428 | Sufu-KO-LIGHT cells, Gli luciferase reporter, luminescence | 2,500 compounds, 40% hits | shares compounds with Gli-Sufu block;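 active = mean inhibition at 5 µM reaching about 45%, limit read from the data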;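 also: plate controls were DMSO-treated cells for no effect and wells lacking cells for full effect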
SufuKO cytotox: cytotoxicity counter-screen for Gli-SUFU antagonists; shares compounds with Gli-Sufu block; Sufu-KO-LIGHT cells cytotoxicity, ATP luminescence; cytotoxicity, % at 5 µM; 2,500 compounds, 32% hits;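 active = mean cytotoxicity at 5 µM above about 25%, limit read from the data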;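 also: cells exposed to compound overnight for roughly 16 to 18 hours; plate controls were DMSO wells with cells for no effect and medium without cells for full effect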
Wnt3a cs: inhibits Wnt3a reporter, counter-screen for Gli-SUFU antagonists; inhibition, % at 6.25 µM; Wnt-LIGHT cells, Wnt3a-driven luciferase reporter, luminescence; AID 651995; shares compounds with Gli-Sufu block; 2,500 compounds, 20% hits;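 active = mean inhibition above about 25%, limit read from the data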
Numbers without * were called inactive; x = not tested or not shown. A selection: hits, their analogues and other compounds. The true share with any hit is near 3.9%.

SMILES	Jurkat NFkB inh	CHOP UPR activ	UPR XBP1 act	697 NFkB inh	CHOP inh	Gli-Sufu block	Gli antag conf	SufuKO cytotox	Wnt3a cs
COc1cccc(CN(C)C(=O)CCNC(=O)c2ccco2)c1	0	0	0	11	x	-9	x	x	x
CC(C)CN(C(=O)CC1CCCC1)c1c(N)n(Cc2ccccc2)c(=O)[nH]c1=O	9	1	-1	14	x	1	x	x	x
CC(OC(=O)CC1Sc2ccccc2NC1=O)C(=O)NC1CCCC1 (stereo not drawn)	4	1	2	9	x	23	x	x	x
S=C(NCCN(C1CCCCC1)C1CCCC1)Nc1cccc(Cl)c1	25	2	0	4	x	29	x	x	x
COc1ccc(CNCC(O)(c2ccc(F)cc2)c2ccc(F)cc2)cc1OC	-16	-1	-2	-23	x	65*	23	36*	-41
COc1ccc(S(=O)(=O)N2CCC(C(=O)NCC3CCCCC3)CC2)cc1	20	2	0	21	x	3	x	x	x
O=C(CCN1CCOCC1)Nc1c(-c2ccccc2)c2cc(Br)ccc2[nH]c1=O	-5	-3	-1	5	-6	1	x	x	x
CC1=Nc2cccc3cccc(c23)N1C	-1	0	-2	3	20	70*	89*	13	-19
COc1ccc(C(=O)N2CCCCCCC2)cc1OC1CCN(C(C)C)CC1	-18	1	-1	-21	x	65*	26	15	-2
CN1/C(=C\C(=O)CN2C(=O)NC3(CCCCCC3)C2=O)C(C)(C)c2ccccc21	-9	0	0	-41	65	70*	41	52*	-31
O=c1cc(-c2c(F)c(F)c(F)c(F)c2F)oc2ccccc12	7	3	5	6	29	6	x	x	x
CCCCC(=O)OCC(=O)C1(O)Cc2c(O)c3c(c(O)c2C(OC2CC(NC(=O)C(F)(F)F)C(O)C(C)O2)C1)C(=O)c1c(OC)cccc1C3=O (stereo not drawn)	x	x	x	x	x	39	x	x	x
COc1ccc2c(c1)C(C)=CC(C)(C)N2S(=O)(=O)c1ccc(C)cc1	39	0	24	10	-14	67*	56*	58*	30*
NC(=O)CC(NC(=O)c1ccccc1)c1ccc(N2CCC(Cc3ccccc3)CC2)c([N+](=O)[O-])c1 (stereo not drawn)	34	0	0	19	x	63*	54*	27*	11
CC(=O)c1ccccc1NC(=O)COC(=O)/C(=C/c1ccccc1)n1nnnc1C	1	-2	-2	-35	x	10	x	x	x
CCCCCCc1cc2cc(C(=O)Nc3cccc(OC)c3)c(=O)oc2cc1O	6	4	11	-17	64	61*	58*	13	79*
CC(=O)c1ccc(NS(=O)(=O)c2ccc(C)cc2)cc1	18	0	-2	10	24	55	30	14	11
CS(=O)(=O)c1nc(S(=O)(=O)c2ccc(Cl)cc2)c(NCCN2CCOCC2)s1	13	-1	-5	-9	x	-3	x	x	x
Cc1ccc(Nc2cc(C)nc(NCc3ccccc3)n2)cc1	27	3	13	-17	60	52	29	23	-19
O=C(COc1ccc2c(-c3ccccc3)cc(=O)oc2c1)N[C@H](Cc1c[nH]c2ccccc12)C(=O)O	-1	0	0	10	x	-3	x	x	x
O=C(NNC(=O)c1cc2cc3ccccc3nc2s1)c1cccc(Cl)c1	-14	1	2	-13	-16	-8	x	x	x
COc1ccc(F)cc1CN1CCN(C(=O)CCC(=O)Nc2nnc(C(C)C)s2)CC1	17	4	-7	24	21	96*	13	15	-13
CNC(=O)c1cc(S(=O)(=O)N2CC(C)OC(C)C2)ccc1N1CCOCC1 (stereo not drawn)	-16	0	-5	-43	x	-4	x	x	x
Clc1ccc2nc(-c3ccncc3)cc(-c3ccccc3)c2c1	3	-3	4	21	55	-2	x	x	x
N#Cc1ccc(Sc2nc3ccccc3[nH]2)cc1C#N	2	0	-1	1	16	92*	24	-5	-1
SMILES	Jurkat NFkB inh	CHOP UPR activ	UPR XBP1 act	697 NFkB inh	CHOP inh	Gli-Sufu block	Gli antag conf	SufuKO cytotox	Wnt3a cs
CN(C)C1=NC[C@H](Cc2ccccc2)N1CCCCc1ccccc1	11	-1	-4	-51	x	54	38	29*	-18
O=C1OCC2=C1C(c1ccc(F)cc1)c1cc3c(cc1N2)OCO3 (stereo not drawn)	x	x	x	x	-22	56*	58*	62*	25
O=C(c1cccc2ccccc12)N1CCCCC1	15	-1	-2	-4	x	2	x	x	x
Cc1cc(OCC(=O)Nc2ccccc2N2CCOCC2)c(C(C)C)cc1Cl	-8	0	-2	-13	x	14	x	x	x
CCN(CC)S(=O)(=O)c1cccc(NC(=O)CC2CCCC2)c1	-5	2	2	3	x	57*	22	10	-8
Cc1cc(C)nc(NN2C(=O)/C(=C/c3ccc(O)cc3)SC2=S)n1	-13	0	1	9	12	56*	32	6	21
O=C(COC(=O)c1ccc([N+](=O)[O-])cc1)NC12CC3CC(CC(C3)C1)C2	0	0	-1	11	x	4	x	x	x
Cc1cc(C)cc(N=Cc2c(O)c3ccccc3oc2=O)c1	-4	10	29	7	55	2	x	x	x
CC[C@]12c3[nH]c4cc(CCC(=O)N(C)C)ccc4c3CCN1C(=O)[C@@H](CC(=O)NC/C=C(\C)CCC=C(C)C)C[C@@H]2C(=O)N1CCN(C(=O)c2ccco2)CC1	x	3	6	24	x	79*	77*	30*	31*
O=C(c1cccc(S(=O)(=O)N2CCOCC2)c1)N1CCCCCC1	-1	-2	-1	-8	-3	2	x	x	x
Cc1nc2ccccn2c1C(=O)NC1CCCc2ccccc21 (stereo not drawn)	31	-2	-4	-46	30	56*	32	4	11
Cc1ccccc1S(=O)(=O)NC1OC(=O)C(Oc2ccccc2)=C1Br (stereo not drawn)	-2	0	-2	5	6	-7	x	x	x
CCN(C(=O)COC(=O)c1ncc(Cl)c(Cl)c1Cl)c1c(N)n(Cc2ccccc2)c(=O)[nH]c1=O	x	x	x	x	x	6	x	x	x
O=C(NC(c1cccnc1)C(F)(F)F)c1cc(COc2ccc3c(c2)CCCC3)on1 (stereo not drawn)	-15	15	-4	-100	x	61*	59*	31*	-95
COc1ccccc1NC(=O)c1ccc2c(c1)CCN2S(C)(=O)=O	11	0	-1	11	x	9	x	x	x
